{"source": "ChEMBL document CHEMBL4043263", "about": "“Identification of selective 8-(piperidin-4-yloxy)quinoline sulfone and sulfonamide histamine H1 receptor antagonists for use in allergic rhinitis” (Bioorg Med Chem Lett, 2017)", "key": {"[1]": {"assay": "Dissociation constant, pKa of the compound", "format": "physicochemical"}, "[2]": {"assay": "Ratio of drug level in brain to blood in CD Sprague-Dawley rat at 1 mg/kg, iv administered via bolus dose after 5 mins by LC-MS/MS analysis", "format": "ADME, organism-based", "conditions": "brain and blood; call rule not given here", "method_in_brief": "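Rats received a single intravenous bolus at 1 mg/kg. Brain and blood samples were taken 5 min after dosing. Brain concentration was expressed as ng/g tissue, and the brain:blood concentration ratio was calculated.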"}, "[3]": {"assay": "AUC (0 to last) in CD Sprague-Dawley rat at 3 mg/kg, po by LC-MS/MS analysis"}, "[4]": {"assay": "Drug level in CD Sprague-Dawley rat brain at 1 mg/kg, iv administered via bolus dose measured after 5 mins by LC-MS/MS analysis", "format": "ADME, organism-based", "conditions": "read-out: Drug uptake", "method_in_brief": "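Rats given a 1 mg/kg intravenous bolus; brain and blood sampled 5 min later. Reported as mean brain concentration (ng/g tissue) and brain:blood ratio.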"}, "[5]": {"assay": "Bioavailability in sc dosed CD Sprague-Dawley rat by LC-MS/MS analysis", "format": "ADME, organism-based", "conditions": "in vivo", "method_in_brief": "(§1)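 Single rat dosed subcutaneously at 2 mg/kg in DMSO–PEG 200–water (5:45:50). Bioavailability estimated against intravenous data.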"}, "in vivo": {"assay": "in vivo", "conditions": "CD Sprague-Dawley, rat, brain and blood, po, 300 mg/kg"}, "[6]": {"assay": "Bioavailability in CD Sprague-Dawley rat at 2 mg/kg, sc by LC-MS/MS analysis", "format": "ADME, organism-based", "conditions": "in vivo", "method_in_brief": "as §1"}, "Liver [7]": {"tested_on": "Liver", "assay": "Drug metabolism in human liver microsomes", "format": "ADME, microsome", "method_in_brief": "(§2)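 Intrinsic clearance measured in vitro with liver microsomes from mouse, rat, dog and human; expressed as mL/min/g tissue.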"}, "[8]": {"assay": "Drug metabolism in human hepatocytes assessed as M19 formation by mass spectrometric analysis", "format": "ADME, cell-based, Hepatocyte"}, "[9]": {"assay": "Blood clearance in CD Sprague-Dawley rat at 1 mg/kg, iv or 3 mg/kg, po by LC-MS/MS analysis", "format": "ADME, organism-based", "method_in_brief": "(§3)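 CD rats dosed intravenously at 1 mg/kg (n=4) or orally at 3 mg/kg (n=3) as a solution in H2O–PEG200–DMSO (50:45:5). Blood clearance reported as mean and as % of liver blood flow; half-life taken from intravenous data.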"}, "[10]": {"assay": "Drug absorption in CD Sprague-Dawley rat hepatic portal vein at 3 mg/kg, po", "format": "ADME, organism-based", "conditions": "read-out: Drug absorption", "method_in_brief": "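Rats given 3 mg/kg orally; the fraction of dose absorbed into the hepatic portal vein was calculated.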"}, "[11]": {"assay": "Oral bioavailability in Beagle dog at 1 to 2 mg/kg administered via gavage by LC-MS/MS analysis", "format": "ADME, organism-based, Canis lupus familiaris", "conditions": "in vivo", "method_in_brief": "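Beagle dogs given oral doses of 1 mg/kg (n=2) or 2 mg/kg (n=2) in H2O–PEG200–DMSO (50:45:5). Bioavailability is the mean of the four animals, referenced to a 1 mg/kg intravenous dose.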"}, "[12]": {"assay": "Permeability in MDCK cells", "format": "ADME, cell-based, Canis lupus familiaris", "conditions": "dog, read-out: permeability", "method_in_brief": "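Permeability measured across MDCK cell monolayers, reported in nm/s; n=3.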"}, "[13]": {"assay": "Volume of distribution at steady state in CD Sprague-Dawley rat at 1 mg/kg, iv or 3 mg/kg, po by LC-MS/MS analysis", "format": "ADME, organism-based", "conditions": "in vivo, read-out: Vdss", "method_in_brief": "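CD rats (n=4) received a 1 mg/kg intravenous dose of the dihydrochloride salt as a solution in H2O–PEG200–DMSO (50:45:5). Steady-state volume of distribution was taken from the intravenous blood profile and reported as the mean.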"}, "[14]": {"assay": "Volume of distribution at steady state in Beagle dog at 0.5 mg/kg, iv administered via bolus dose or 1 mg/kg, po administered via gavage by LC-MS/MS analysis", "format": "ADME, organism-based, Canis lupus familiaris", "conditions": "in vivo, read-out: Vdss"}, "[15]": {"assay": "Drug excretion in Beagle dog urine at 1 mg/kg, iv administered via bolus dose by LC-MS/MS analysis"}, "[16]": {"assay": "Drug level in blood of ovalbumin-sensitized guinea pig model of histamine-induced allergic rhinitis", "format": "ADME, tissue-based, Cavia porcellus", "conditions": "read-out: Drug uptake", "method_in_brief": "(§4)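 Arterial blood taken from guinea pigs immediately after nasal congestion was assessed, 4 or 25 h after an intranasal dose of 1 mg/mL solution (25 µL/nostril).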"}, "[17]": {"assay": "Drug metabolism in human hepatocytes assessed as M15 formation by mass spectrometric analysis", "format": "ADME, cell-based, Hepatocyte"}, "Liver [18]": {"tested_on": "Liver", "assay": "Drug metabolism in mouse liver microsomes", "format": "ADME, microsome", "method_in_brief": "as §2"}, "[19]": {"assay": "Drug excretion in Beagle dog urine at 1 mg/kg, po administered via gavage by LC-MS/MS analysis", "format": "ADME, organism-based, Canis lupus familiaris", "conditions": "read-out: Drug excretion", "method_in_brief": "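Parent compound measured in urine of dogs after intravenous (1 mg/kg) or oral dosing; expressed as % of dose.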"}, "[20]": {"assay": "Drug level in CD Sprague-Dawley rat brain at 300 mg/kg, po measured after 30 mins by LC-MS/MS analysis", "format": "ADME, organism-based", "conditions": "read-out: Drug uptake", "method_in_brief": "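Rats given a single 300 mg/kg oral dose; brain and blood sampled 30 min later. Reported as brain concentration (ng/g) and brain:blood ratio.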"}, "[21]": {"assay": "Drug metabolism in human hepatocytes assessed as M11 formation by mass spectrometric analysis", "format": "ADME, cell-based, Hepatocyte"}, "[22]": {"assay": "Drug metabolism in human hepatocytes assessed as M26 formation by mass spectrometric analysis", "format": "ADME, cell-based, Hepatocyte"}, "Canis familiaris": {"tested_on": "Canis familiaris", "assay": "Blood clearance in Beagle dog at 0.5 mg/kg, iv administered via bolus dose or 1 mg/kg, po administered via gavage by LC-MS/MS analysis relative to liver blood flow", "format": "ADME, organism-based, Canis lupus familiaris", "conditions": "in vivo"}, "[23]": {"assay": "Elimination half life in Beagle dog at 0.5 mg/kg, iv administered via bolus dose or 1 mg/kg, po administered via gavage by LC-MS/MS analysis", "format": "ADME, organism-based, Canis lupus familiaris", "conditions": "in vivo, read-out: beta t1/2 (converted)"}, "Rattus norvegicus": {"tested_on": "Rattus norvegicus", "assay": "Blood clearance in CD Sprague-Dawley rat at 1 mg/kg, iv or 3 mg/kg, po by LC-MS/MS analysis relative to liver blood flow", "format": "ADME, organism-based", "conditions": "in vivo", "method_in_brief": "as §3"}, "[24]": {"assay": "Elimination half life in CD Sprague-Dawley rat at 1 mg/kg, iv by LC-MS/MS analysis", "format": "ADME, organism-based", "conditions": "in vivo, read-out: beta t1/2 (converted)", "method_in_brief": "as §3"}, "Liver [25]": {"tested_on": "Liver", "assay": "Drug metabolism in dog liver microsomes", "format": "ADME, Canis lupus familiaris, microsome", "method_in_brief": "as §2"}, "Liver [26]": {"tested_on": "Liver", "assay": "Drug metabolism in rat liver microsomes", "format": "ADME, microsome", "method_in_brief": "as §2"}, "[27]": {"assay": "Oral bioavailability in CD Sprague-Dawley rat at 10 mg/kg by LC-MS/MS analysis", "format": "ADME, organism-based", "conditions": "in vivo", "method_in_brief": "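Three rats dosed orally at 10 mg/kg in 0.5% hydroxypropylmethyl cellulose. Bioavailability is a lower-bound estimate because the terminal phase was poorly defined.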"}, "[28]": {"assay": "Drug uptake in arterial blood of ovalbumin-sensitized guinea pig model of histamine-induced allergic rhinitis at 1 mg/ml administered intranasally pretreated for 4 hrs followed by histamine challenge after 30 mins post atropine monohydrate hemisulfate addition", "format": "ADME, tissue-based, Cavia porcellus", "conditions": "in vivo, inhaled_or_intranasal, 0.5 h", "method_in_brief": "as §4"}, "[29]": {"assay": "Drug metabolism in human hepatocytes assessed as M24 formation by mass spectrometric analysis", "format": "ADME, cell-based, Hepatocyte"}, "[30]": {"assay": "Drug uptake in arterial blood of ovalbumin-sensitized guinea pig model of histamine-induced allergic rhinitis at 1 mg/ml administered intranasally pretreated for 24 hrs followed by histamine challenge after 30 mins post atropine monohydrate hemisulfate addition", "format": "ADME, tissue-based, Cavia porcellus", "conditions": "in vivo, inhaled_or_intranasal, 0.5 h", "method_in_brief": "as §4"}, "[31]": {"assay": "Blood clearance in Beagle dog at 0.5 mg/kg, iv administered via bolus dose or 1 mg/kg, po administered via gavage by LC-MS/MS analysis", "format": "ADME, organism-based, Canis lupus familiaris"}}}
{"smiles": "CCCCc1cc(OC2CCN(CCS(=O)(=O)CC)CC2)c2ncccc2c1", "values": [{"measurement": "pKa", "setting": "[1]", "result": 6.5}]}
{"smiles": "CCCCc1cc(OC2CCN(CCCS(=O)(=O)CC)CC2)c2ncccc2c1.Cl.Cl", "values": [{"measurement": "Kp at 5 min", "setting": "[2]", "result": 0.09}, {"measurement": "pKa", "setting": "[1]", "result": 7.9}, {"measurement": "AUC(0-t)", "setting": "[3]", "result": 568, "unit": "ng·h/mL"}, {"measurement": "concentration at 5 min", "setting": "[4]", "result": 62, "unit": "ng/g"}]}
{"smiles": "CCCCc1cc(OC2CCN(CCCS(=O)(=O)C(C)(C)C)CC2)c2ncccc2c1", "values": [{"measurement": "Kp at 5 min", "setting": "[2]", "result": 0.77}, {"measurement": "pKa", "setting": "[1]", "result": 8}, {"measurement": "concentration at 5 min", "setting": "[4]", "result": 133, "unit": "ng/g"}]}
{"smiles": "CCCCc1cc(OC2CCN(CCCCNS(=O)(=O)CC)CC2)c2ncccc2c1.Cl.Cl", "values": [{"measurement": "Kp at 5 min", "setting": "[2]", "result": 0.1}, {"measurement": "bioavailability", "setting": "[5]", "result": 45, "unit": "%"}, {"measurement": "Kp at 0.5 h", "setting": "in vivo", "result": 11}, {"measurement": "bioavailability", "setting": "[6]", "result": 45, "unit": "%"}, {"measurement": "Drug metabolism", "setting": "Liver [7]", "result": 1.4, "unit": "mL/min/g"}, {"measurement": "Drug metabolism", "setting": "[8]", "result": "Metabolite_Detected"}, {"measurement": "clearance", "setting": "[9]", "result": 38, "unit": "mL/min/kg"}, {"measurement": "Fa", "setting": "[10]", "result": "13 to 16", "unit": "%"}, {"measurement": "bioavailability", "setting": "[11]", "result": 5, "unit": "%"}, {"measurement": "Papp", "setting": "[12]", "result": 5.2, "unit": "×10⁻⁶ cm/s"}, {"measurement": "Vd", "setting": "[13]", "result": 4.2, "unit": "L/kg"}, {"measurement": "Vd", "setting": "[14]", "result": 4.5, "unit": "L/kg"}, {"measurement": "dose excreted", "setting": "[15]", "result": "< 1", "unit": "%"}, {"measurement": "concentration", "setting": "[16]", "result": 7, "unit": "nM"}, {"measurement": "Drug metabolism", "setting": "[17]", "result": "Metabolite_Detected"}, {"measurement": "AUC(0-t)", "setting": "[3]", "result": 62, "unit": "ng·h/mL"}, {"measurement": "Drug metabolism", "setting": "Liver [18]", "result": 3.7, "unit": "mL/min/g"}, {"measurement": "dose excreted", "setting": "[19]", "result": "< 0.1", "unit": "%"}, {"measurement": "concentration at 0.5 h", "setting": "[20]", "result": 14500, "unit": "ng/g"}, {"measurement": "concentration at 5 min", "setting": "[4]", "result": 26, "unit": "ng/g"}, {"measurement": "Drug metabolism", "setting": "[21]", "result": "Metabolite_Detected"}, {"measurement": "Drug metabolism", "setting": "[22]", "result": "Metabolite_Detected"}, {"measurement": "CL", "setting": "Canis familiaris", "result": 65, "unit": "%"}, {"measurement": "half-life", "setting": "[23]", "result": 3.8, "unit": "h"}, {"measurement": "CL", "setting": "Rattus norvegicus", "result": 45, "unit": "%"}, {"measurement": "half-life", "setting": "[24]", "result": 1.8, "unit": "h"}, {"measurement": "Drug metabolism", "setting": "Liver [25]", "result": 3.6, "unit": "mL/min/g"}, {"measurement": "Drug metabolism", "setting": "Liver [26]", "result": 2.9, "unit": "mL/min/g"}, {"measurement": "bioavailability", "setting": "[27]", "result": "4 to 9", "unit": "%"}, {"measurement": "Drug uptake", "setting": "[28]", "result": "Active"}, {"measurement": "Drug metabolism", "setting": "[29]", "result": "Metabolite_Detected"}, {"measurement": "Drug uptake", "setting": "[30]", "result": "Active"}, {"measurement": "clearance", "setting": "[31]", "result": 20, "unit": "mL/min/kg"}]}
{"smiles": "CCCCc1cc(OC2CCN(CCCNS(=O)(=O)CC)CC2)c2ncccc2c1", "values": [{"measurement": "pKa", "setting": "[1]", "result": 8.5}]}
